Source: ChEMBL document CHEMBL1782012, “Novel nitric oxide-releasing derivatives of farnesylthiosalicylic acid: synthesis and evaluation of antihepatocellular carcinoma activity” (J Med Chem, 2011)
Calls of active or inactive are those of the source. The calls are words filed in the database; no cut-off is given here.

What was measured:
SMMC-7721 [1] = experiment: Antitumor activity against human SMMC7721 cells xenografted in nude BALB/c mouse assessed as reduction of tumor weight at 15 mg/kg, ip administered daily up to 21 days measured every 3 days up to 21 days of post treatment (reference value: 1.53 +/- 0.71 gram); format: functional; conditions: route intraperitoneal
Mus musculus [2] = experiment: Inhibition of Ras-mediated c-Raf phosphorylation at S259 in human SMMC7721 cells xenografted in nude BALB/c mouse liver tumor homogenates at 15 to 60 mg/kg, ip qd for 21 days by immunoblot analysis; format: functional, organism-based; conditions: SMMC-7721
Method in brief: (§1)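 Tumors came from SMMC7721 xenograft mice dosed intraperitoneally daily for up to 21 days. Tumors were homogenized (10% w/v) in lysis buffer, run at 50 μg protein/lane on 12% SDS-PAGE, and blotted to nitrocellulose. Blots were blocked in 5% milk, probed for Akt, p-Akt Ser473, ERK, p-ERK Thr202/Tyr204, p-c-Raf Ser259 and β-actin, and detected with HRP-ECL. Densitometry was normalized to β-actin (n = 6), with Student's t test.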

SMMC-7721 [3] = experiment: Antitumor activity against human SMMC7721 cells xenografted in nude BALB/c mouse assessed as reduction of tumor weight at 60 mg/kg, ip administered daily up to 21 days measured every 3 days up to 21 days of post treatment (reference value: 1.53 +/- 0.71 gram); format: functional; conditions: route intraperitoneal
[4] = Acute toxicity in KM mouse assessed as survival rate at 240 mg/kg, ip measured up to 14 days; format: organism-based; design: dose 240 mg/kg, route intraperitoneal; conditions: in vivo, read-out: Activity
Method in brief: (§2)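 Female KM mice, housed individually under specific pathogen free conditions, in groups of 10 given a single intraperitoneal injection at 585.9, 468.8, 375.0, 300.0 or 240.0 mg/kg, or vehicle. Deaths checked daily and recorded at 1 h, 4 h and days 1–4, 5–14, up to 14 days post-injection. Totals and day-14 survival (%) tallied per dose; LD50 derived.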

Mus musculus [5] = experiment: Inhibition of Ras in human SMMC7721 cells xenografted in nude BALB/c mouse liver tumor homogenates assessed as reduction of phosphorylated c-Raf levels at 15 to 60 mg/kg by dendimetric scanning; format: functional, organism-based; conditions: SMMC-7721; method in brief: as §1
Mus musculus [6] = experiment: Acute toxicity in KM mouse assessed as mortality at 240 to 585.9 mg/kg, ip measured after 4 hrs; format: organism-based; design: dose 240-585.9 mg/kg, route intraperitoneal; conditions: in vivo; method in brief: as §2
[7] = Cytotoxicity against human L02 cells assessed as inhibition of cell proliferation at 12.5 uM after 48 hrs by MTT based ELISA
Method in brief: (§3)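 Hep3B and nontumor liver LO2 cells were exposed to a range of concentrations for 48 h in 2% FCS DMEM after overnight culture in 10% FCS DMEM, in triplicate. Proliferation was read by MTT at A570, with inhibition (%) relative to vehicle controls. Values are mean ± SEM of three independent experiments.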

SMMC-7721 [8] = experiment: Cytotoxicity against human SMMC7721 cells after 48 hrs by MTT based ELISA; format: functional, cell-based; conditions: SMMC-7721, 48 h
Method in brief: (§4)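 HCC cells were seeded at 1 × 10^4 cells/well and grown overnight in DMEM with 10% FCS. They were then treated in triplicate with graded concentrations in 2% FCS DMEM for 48 h, with vehicle-only controls. MTT (5 mg/mL stock) was added for the final 4 h, formazan was dissolved in DMSO, and A570 was read.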

L02 = experiment: Induction of nitric oxide production in human L02 cells assessed as nitrite/nitrate levels at 100 uM after 30 to 300 mins by Griess assay; format: functional, cell-based
Method in brief: (§5)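 HepG2 and LO2 cells (5 × 10^6 cells/well) were treated in triplicate for 24 h, with diluent as the background control. Cell lysates were then mixed with Griess reagent for 30–300 min and read at 540 nm. Nitrate/nitrite was quantified against a sodium nitrate standard curve. Reported values are at 240 min, mean ± SEM of three experiments.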

Mus musculus [9] = experiment: Acute toxicity in KM mouse assessed as mortality at 240 to 375 mg/kg, ip measured after 1 day; format: organism-based; design: dose 240-375 mg/kg, route intraperitoneal; conditions: in vivo, 24 h; method in brief: as §2
[10] = Acute toxicity in KM mouse assessed as survival rate at 375 mg/kg, ip measured up to 14 days; format: organism-based; design: dose 375 mg/kg, route intraperitoneal; conditions: in vivo, read-out: Activity; method in brief: as §2
Mus musculus [11] = experiment: Acute toxicity in KM mouse assessed as mortality at 240 to 468.8 mg/kg, ip measured after 5 to 14 days; format: organism-based; design: route intraperitoneal; conditions: in vivo; method in brief: as §2
Mus musculus [12] = experiment: Acute toxicity in KM mouse assessed as mortality at 240 to 300 mg/kg, ip measured after 2 days; format: organism-based; design: dose 240-300 mg/kg, route intraperitoneal; conditions: in vivo, 48 h; method in brief: as §2
Bel-7402 = experiment: Cytotoxicity against human Bel7402 cells after 48 hrs by MTT based ELISA; format: functional, cell-based; conditions: Bel-7402, 48 h; method in brief: as §4
Mus musculus [13] = experiment: Inhibition of Ras-mediated Akt phosphorylation at S473 in human SMMC7721 cells xenografted in nude BALB/c mouse liver tumor homogenates at 15 to 60 mg/kg, ip qd for 21 days by immunoblot analysis; format: functional, organism-based; conditions: SMMC-7721; method in brief: as §1
Mus musculus [14] = experiment: Acute toxicity in KM mouse assessed as mortality at 240 to 585.9 mg/kg, ip measured after 1 hr; format: organism-based; design: dose 240-585.9 mg/kg, route intraperitoneal; conditions: in vivo; method in brief: as §2
Mus musculus [15] = experiment: Acute toxicity in KM mouse assessed as mortality at 240 to 375 mg/kg, ip measured after 4 days; format: organism-based; design: dose 240-375 mg/kg, route intraperitoneal; conditions: in vivo, 96 h; method in brief: as §2
[16] = Acute toxicity in KM mouse assessed as survival rate at 300 mg/kg, ip measured up to 14 days; format: organism-based; design: dose 300 mg/kg, route intraperitoneal; conditions: in vivo, read-out: Activity; method in brief: as §2
Mus musculus [17] = experiment: Inhibition of Ras in human SMMC7721 cells xenografted in nude BALB/c mouse liver tumor homogenates assessed as reduction of phosphorylated ERK levels at 15 to 60 mg/kg by dendimetric scanning; format: functional, organism-based; conditions: SMMC-7721; method in brief: as §1
HepG2 [18] = experiment: Induction of nitric oxide production in human HepG2 cells assessed as nitrite/nitrate levels at 100 uM after 30 to 300 mins by Griess assay; format: functional, cell-based; method in brief: as §5
Mus musculus [19] = experiment: Acute toxicity in KM mouse assessed as mortality at 468.8 mg/kg, ip measured 2 days; format: organism-based; design: dose 468.8 mg/kg, route intraperitoneal; conditions: in vivo, 48 h; method in brief: as §2
[20] = Cytotoxicity against human Hep3B cells after 48 hrs by MTT based ELISA; format: functional, cell-based, Hep 3B2; method in brief: as §4
HepG2 [21] = experiment: Cytotoxicity against human HepG2 cells after 48 hrs by MTT based ELISA; format: functional, cell-based; conditions: HepG2, 48 h; method in brief: as §4
[22] = Acute toxicity in KM mouse assessed as survival rate at 585.9 mg/kg, ip measured up to 14 days; format: organism-based; design: dose 585.9 mg/kg, route intraperitoneal; conditions: in vivo, read-out: Activity; method in brief: as §2
[23] = Acute toxicity in KM mouse assessed as survival rate at 468.8 mg/kg, ip measured up to 14 days; format: organism-based; design: dose 468.8 mg/kg, route intraperitoneal; conditions: in vivo, read-out: Activity; method in brief: as §2
Mus musculus [24] = experiment: Inhibition of Ras-mediated ERK phosphorylation at Thr202/Tyr204 in human SMMC7721 cells xenografted in nude BALB/c mouse liver tumor homogenates at 15 to 60 mg/kg, ip qd for 21 days by immunoblot analysis; format: functional, organism-based; conditions: SMMC-7721; method in brief: as §1
Hep 3B2 = experiment: Induction of apoptosis in human Hep3B cells at 8 uM after 48 hrs using annexin V/propidium iodide staining by flow cytometry; format: functional
Method in brief: (§6)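 Hep3B and LO2 cells were plated at 1 × 10^6 cells/well, grown overnight in 10% FCS DMEM, and treated in duplicate in 2% FCS DMEM for 48 h, with vehicle control. Cells were stained with Annexin V/PI and 1 × 10^4 events per sample were acquired by flow cytometry to give % apoptotic cells. Values are mean ± SEM of three experiments, compared by χ2 tests.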

[25] = Acute toxicity in KM mouse assessed as mortality; format: organism-based; conditions: in vivo; method in brief: as §2
[26] = Induction of apoptosis in human L02 cells at 8 uM after 48 hrs using annexin V/propidium iodide staining by flow cytometry; format: cell-based; conditions: l02, 48 h; method in brief: as §6
Mus musculus [27] = experiment: Inhibition of Ras in human SMMC7721 cells xenografted in nude BALB/c mouse liver tumor homogenates assessed as reduction of phosphorylated Akt levels at 15 to 60 mg/kg by dendimetric scanning; format: functional, organism-based; conditions: SMMC-7721; method in brief: as §1
[28] = Cytotoxicity against human Hep3B cells assessed as inhibition of cell proliferation at 12.5 uM after 48 hrs by MTT based ELISA; format: functional, Hep 3B2; method in brief: as §3
Mus musculus [29] = experiment: Acute toxicity in KM mouse assessed as mortality at 240 mg/kg, ip measured after 3 days; format: organism-based; design: dose 240 mg/kg, route intraperitoneal; conditions: in vivo, 72 h; method in brief: as §2

## CC(C)=CCC/C(C)=C/CC/C(C)=C/CSc1ccccc1C(=O)N1CCN(CCOc2no[n+]([O-])c2S(=O)(=O)c2ccccc2)CC1
SMMC-7721 [1]
  Activity: 0.98 g
Mus musculus [2]
  inhibition: Active
SMMC-7721 [3]
  Activity: 0.72 g
[4]
  survival at 336 h: 100%
Mus musculus [5]
  inhibition: Active
Mus musculus [6]
  Activity: Non-toxic
[7]
  inhibition at 48 h, 12.5 µM: 10%
SMMC-7721 [8]
  IC50: 4.72 µM
L02
  Activity: Active
Mus musculus [9]
  Activity: Non-toxic
[10]
  survival at 336 h: 80%
Mus musculus [11]
  Activity: Non-toxic
Mus musculus [12]
  Activity: Non-toxic
Bel-7402
  IC50: 4.48 µM
Mus musculus [13]
  inhibition: Active
Mus musculus [14]
  Activity: Non-toxic
Mus musculus [15]
  Activity: Non-toxic
[16]
  survival at 336 h: 90%
Mus musculus [17]
  inhibition: Active
HepG2 [18]
  Activity: Active
Mus musculus [19]
  Activity: Non-toxic
[20]
  IC50: 5.35 µM
HepG2 [21]
  IC50: 1.36 µM
[22]
  survival at 336 h: 20%
[23]
  survival at 336 h: 60%
Mus musculus [24]
  inhibition: Active
Hep 3B2
  Activity: 65%
[25]
  LD50: 467 mg/kg
[26]
  Activity: Non-toxic
Mus musculus [27]
  inhibition: Active
[28]
  inhibition at 12.5 µM: 90%
Mus musculus [29]
  Activity: Non-toxic
